Assay results pooled from the literature.
Each line is one published result; the experiments were not run side by side.
CDK5 with p25: Cyclin-dependent kinase 5, with p25 (CDK5, Homo sapiens, UniProt Q00535)
CDK5: Cyclin-dependent kinase 5 (CDK5, Homo sapiens, UniProt Q00535)

N#CCCc1ccc2c(c1)-c1[nH]c3ccc([N+](=O)[O-])cc3c1CC(=O)N2
remaining signal (CDK5 with p25; cell-free assay; 0.5 µM): 5.79%

Cc1cc(NC(=O)c2cccc3cc(-c4cccc5[nH]nc(N)c45)ccc23)ccc1F
activity vs control (CDK5 with p25; enzyme activity, inhibitor; 0.1 µM): 94%

CCCOc1ccc(OC)c(F)c1C(=O)c1ccc(C(=O)N[C@@H]2CNC[C@H]2NC(=O)c2ccc3[nH]ncc3c2)cc1
remaining activity (CDK5 with p25; enzyme activity, inhibitor; 10 µM): 1%

CO[C@@H](C)c1c(Nc2ccc([C@@H](N(C)C(=O)C3CCS(=O)(=O)CC3)C(F)(F)F)cc2)cnc2cc(Cl)nn12
remaining binding (CDK5; cell-free assay, competition with immobilised ligand; 1 µM): 99%

Cc1ccc(C(=O)NCc2ccsc2)cc1C#Cc1cn(C(C)C)c2ncnc(N)c12
activity vs control (Cyclin-dependent kinase 5, with p35 (CDK5, Homo sapiens, UniProt Q00535); enzyme activity, inhibitor; 1 µM): 96%

Cc1ccc(NC(=O)c2ccc(C)c(C(F)(F)F)c2)cc1C#Cc1nn(C2CCC(O)CC2)c2ncnc(N)c12 (stereo not shown)
remaining signal (CDK5 with p25; cell-free assay; 10 µM): 87%

CC[C@H](C)[C@H](NC(=O)[C@H](CCC(N)=O)NC(=O)[C@H](CC(C)C)NC(=O)[C@H](CCSC)NC(=O)[C@H](CCCCN)NC(=O)[C@H](CO)NC(=O)[C@H](CO)NC(=O)[C@H](CCSC)NC(=O)[C@H](CC(C)C)NC(=O)[C@H](CC(N)=O)NC(=O)[C@@H](NC(=O)[C@@H](NC(=O)[C@H](CO)NC(=O)[C@H](CC(C)C)NC(=O)[C@H](CS)NC(=O)[C@H](CCCNC(=N)N)NC(=O)[C@H](CC(=O)O)NC(=O)[C@H](Cc1c[nH]c2ccccc12)NC(=O)[C@H](Cc1ccccc1)NC(=O)[C@H](C)NC(=O)[C@H](CCC(=O)O)NC(=O)[C@@H](N)CCCCN)C(C)C)[C@@H](C)CC)C(=O)N[C@@H](CC(N)=O)C(=O)N[C@@H](C)C(=O)O
remaining activity (CDK5 with p25; enzyme activity, inhibitor, radiometric; 10 µM, 20 min): 87%

O=C1NC(c2ccccn2)Sc2ccccc21 (stereo not shown)
remaining binding (CDK5; cell-free assay, competition with immobilised ligand; 1 µM): 86%

O=C1Nc2ccc(Cl)cc2C1=Cc1cc(Cl)c(O)c(Cl)c1
remaining signal (CDK5 with p25; cell-free assay; 0.5 µM): 82.6%

CC(C)c1ccc(NC(=O)c2cccs2)c(-c2nc3ccccc3[nH]c2=O)c1
activity vs control (CDK5 with p25; enzyme activity, inhibitor; 1 µM): 95%

Nc1ncnc2occ(-c3ccc(NC(=O)Nc4cc(C(F)(F)F)ccc4F)cc3)c12
remaining signal (CDK5; cell-free assay, inhibitor; 20 µM): 0.55%

CS(=O)(=O)N1CCCC(NC(=O)[C@H](CCC2CCCCC2)NC(=O)c2ccc(CNc3ncnc4c3nnn4-c3ccccc3)cc2)C1 (stereo partly shown)
remaining binding (CDK5; cell-free assay, competition with immobilised ligand; 0.1 µM): 94%

O=C1NC(=O)c2cc(Nc3ccc(F)cc3)c(Nc3ccc(F)cc3)cc21
remaining signal (CDK5 with p25; cell-free assay; 0.5 µM): 85.9%

CC(=O)c1c(NS(C)(=O)=O)c2cc(-c3ccc(Cl)cc3)c(-c3ccc(Cl)cc3Cl)nc2n(C)c1=O
remaining binding (CDK5; cell-free assay, competition with immobilised ligand; 1 µM): 100%

Oc1ccc(-c2nc(-c3ccncc3)c(-c3ccc(F)cc3)[nH]2)cc1
remaining signal (CDK5 with p25; cell-free assay; 0.5 µM): 96%

CS(=O)(=O)N1CCCC(NC(=O)[C@H](CCC2CCCCC2)NC(=O)c2ccc(CNC(=O)c3cnc4ccccn34)cc2)C1 (stereo partly shown)
remaining binding (CDK5; cell-free assay, competition with immobilised ligand; 0.1 µM): 100%

N[C@H]1CCN(c2nccc(-c3cnn4ncccc34)n2)C1
remaining binding (CDK5; binding; 1 µM): 100%

Nc1nc(Nc2ccc(S(N)(=O)=O)cc2)nn1C(=O)c1c(F)cccc1F
remaining signal (CDK5 with p25; cell-free assay; 0.5 µM): 2.54%

CNC(=O)c1ccc(Nc2ncc(C(F)(F)F)c(NCc3nccnc3N(C)S(C)(=O)=O)n2)cc1
remaining binding (CDK5; cell-free assay, competition with immobilised ligand; 0.1 µM): 81%
